Results as given in ChEMBL document CHEMBL4765243, “Discovery of Novel Bromophenol-Thiosemicarbazone Hybrids as Potent Selective Inhibitors of Poly(ADP-ribose) Polymerase-1 (PARP-1) for Use in Cancer” (J Med Chem, 2019).
Calls of active or inactive are those of the source. The calls are words filed in the database; no cut-off is given here.

How the values were obtained:
[1] = system: Bel-7402; experiment: Antiproliferative activity against human Bel-7402 cells assessed as cell growth inhibition at 20 uM incubated for 48 hrs by MTT assay relative to control; assay type: functional
[2] = system: Caco-2; experiment: Antiproliferative activity against human Caco-2 cells assessed as cell growth inhibition at 20 uM incubated for 48 hrs by MTT assay relative to control; assay type: functional
[3] = system: SK-OV-3; experiment: Antiproliferative activity against human SK-OV-3 cells assessed as cell growth inhibition incubated for 48 hrs by MTT assay; assay type: functional, cell-based; conditions: SK-OV-3, 48 h
Procedure, shortened: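 Cells seeded in 96-well plates and exposed to compounds for 48 h; viability read by MTT. Each experiment repeated three times. SK-OV-3 grown in McCOY's 5A, Bel-7402 and HL-7702 in RPMI-1640, HepG2 in DMEM, Caco-2 in MEM.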

[4] = biological target: Poly [ADP-ribose] polymerase 2 (Homo sapiens, UniProt Q9UGN5); experiment: Inhibition of human recombinant N-terminal GST-tagged PARP-2 expressed in Baculovirus infected Sf9 cells assessed as reduction in NAD+-dependent ADP ribosylation using histone mixture (H2A and H2B) as substrate in presence of activated DNA incubated for 30 mins by chemiluminescence assay
[5] = biological target: T1, Poly [ADP-ribose] polymerase 1 (Homo sapiens, UniProt P09874); experiment: Inhibition of PARP-1 in human SKOV3 cells assessed as decrease in MCM4 protein expression level at 2.5 to 10 uM incubated for 48 hrs by western blot analysis; assay type: cell-based; conditions: SK-OV-3, dose 2.5-10 µM
Procedure, shortened: (§1)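 SK-OV-3 cells were grown in McCOY's 5A, seeded in 6-well plates and treated for 48 h. Lysate proteins were separated by 8-15 % SDS-PAGE and transferred to PVDF membranes. Membranes were blocked in 5 % nonfat milk, probed with primary antibody overnight at 4 °C and with HRP secondary antibody for 1 h at room temperature, then detected by enhanced chemiluminescence. Images are representative of 3 independent experiments.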

[6] = system: SK-OV-3; experiment: Induction of apoptosis in human SKOV3 cells at 2.5 to 10 uM incubated for 48 hrs by annexin V-FITC/PI based flow cytometric analysis; assay type: functional, cell-based; conditions: dose 2.5-10 µM
Procedure, shortened: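 SK-OV-3 cells treated 48 h, then harvested, stained with Annexin V/PI and analysed by flow cytometry.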

[7] = system: SK-OV-3; experiment: Induction of apoptosis in human SKOV3 cells assessed as increase in Bax expression at 2.5 to 10 uM incubated for 48 hrs by western blot analysis; assay type: functional, cell-based; conditions: dose 2.5-10 µM
[8] = system: SK-OV-3; experiment: Induction of ROS generation in human SKOV3 cells assessed as fold increase in ROS level at 2.5 uM incubated for 48 hrs by DCFH-DA staining based flow cytometry relative to control; assay type: functional
[9] = system: SK-OV-3; experiment: Induction of autophagy in human SKOV3 cells assessed as LC3-I protein expression at 10 uM incubated for 48 hrs by western blot analysis; assay type: functional, cell-based
Procedure, shortened: (§2)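 SK-OV-3 cells in 6-well plates treated 48 h. Lysates separated by 8-15% SDS-PAGE and transferred to PVDF. Membranes blocked in 5% milk and probed overnight at 4 °C with LC3 or Beclin 1 antibodies. HRP secondary applied 1 h at room temperature; detection by ECL.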

[10] = system: SK-OV-3; experiment: Induction of autophagy in human SKOV3 cells assessed as increase in Beclin-1 protein level at 10 uM incubated for 48 hrs by western blot analysis; assay type: functional, cell-based; procedure, shortened: as §2
[11] = Toxicity in Balb/c nude mouse xenografted with human SKOV3 cells assessed as change in body weight at 25 mg/kg, po for 21 days and measured every third day; assay type: organism-based; conditions: in vivo, 504 h, time 21 day
Procedure, shortened: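 Female BALB/c nu/nu mice, 6-8 weeks old, kept under SPF conditions. Each received 5×10^6 SK-OV-3 cells s.c. At 80–120 mm3 tumour volume, mice were split into four groups (n=6). […] Caliper measurement every three days; volume = X × (Y2/2).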

[12] = system: SK-OV-3; experiment: Antitumor activity against human SKOV3 cells xenografted in Balb/c nude mouse assessed as reduction in Ki67 expression in tumor at 25 to 50 mg/kg, po for 21 days by immunohistochemistry analysis; assay type: functional, organism-based; conditions: dose 25-50 mg/kg, time 21.0 day
Procedure, shortened: (§3)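 SK-OV-3 xenografts in female BALB/c nude mice were dosed orally at 25 or 50 mg/kg in 0.5% CMC-Na for 21 days. Tumours were then snap-frozen in liquid nitrogen or fixed in 10% neutral-buffered formalin. Analysis used western blotting, H&E and immunohistochemistry on paraffin sections (Ki67, γ-H2AX).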

[13] = system: SK-OV-3; experiment: Antitumor activity against human SKOV3 cells xenografted in Balb/c nude mouse assessed as increase in gamma-H2AX protein expression in tumor at 25 to 50 mg/kg, po for 21 days by western blot analysis; assay type: functional, organism-based; conditions: dose 25-50 mg/kg, time 21.0 day; procedure, shortened: as §3
[14] = Toxicity in Balb/c nude mouse xenografted with human SKOV3 cells assessed as histological changes in kidney at 25 to 50 mg/kg, po for 21 days by H and E staining based microscopic analysis; assay type: organism-based; conditions: in vivo, 504 h, dose 25-50 mg/kg, time 21 day; procedure, shortened: as §3
[15] = Tmax in Sprague-Dawley rat at 2 mg/kg, iv by LC/MS/MS analysis; assay type: ADME, organism-based; conditions: in vivo
Procedure, shortened: (§4)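 Male Sprague-Dawley rats, 4 per group, dosed once orally at 10 mg/kg or intravenously at 2 mg/kg. Blood taken from the saphenous vein for plasma. Drug levels measured by LC-MS-MS, with parameters derived by noncompartmental analysis.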

[16] = Half-life in Sprague-Dawley rat at 2 mg/kg, iv by LC/MS/MS analysis; assay type: ADME, organism-based; conditions: in vivo; procedure, shortened: as §4
[17] = AUC (0 to infinity) in Sprague-Dawley rat at 10 mg/kg, po by LC/MS/MS analysis; assay type: ADME, organism-based; design: time infinity, route oral, dose 10 mg/kg; conditions: in vivo
[18] = Half-life in Sprague-Dawley rat at 10 mg/kg, po by LC/MS/MS analysis; assay type: ADME, organism-based; conditions: in vivo; procedure, shortened: as §4
[19] = MRT in Sprague-Dawley rat at 10 mg/kg, po by LC/MS/MS analysis; assay type: ADME, organism-based; conditions: in vivo; procedure, shortened: as §4
[20] = Oral bioavailability in Sprague-Dawley rat at 10 mg/kg by LC/MS/MS analysis; assay type: ADME, organism-based; conditions: in vivo; procedure, shortened: as §4
[21] = Acute toxicity in SPF Kunming mouse assessed as mortality at 100 to 1000 mg/kg, po administered as single dose and measured upto 14 days post drug administration; assay type: organism-based; conditions: in vivo, 336 h, dose 100-1000 mg/kg, time <=14 day
[22] = Subacute toxicity in SPF Kunming mouse assessed as induction of death at 1000 mg/kg, po administered for 14 days and measured on day 14; assay type: organism-based; conditions: in vivo, 336 h, time 14 day
Procedure, shortened: (§5)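 Twenty SPF Kunming mice (18 - 22 g), half male and half female, randomised into 2 groups of 5 males + 5 females. Treated group dosed orally at 1000 mg/kg once daily for 14 days. Death, clinical signs and body weight monitored. After 14 days: isoflurane anaesthesia, decapitation, tissues collected for H&E histology.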

[23] = Subacute toxicity in SPF Kunming mouse assessed as change in kidney at 1000 mg/kg, po administered for 14 days by H and E staining based microscopic analysis; assay type: organism-based; conditions: in vivo, 336 h, time 14 day; procedure, shortened: as §5
[24] = Subacute toxicity in SPF Kunming mouse assessed as change in heart at 1000 mg/kg, po administered for 14 days by H and E staining based microscopic analysis; assay type: organism-based; conditions: in vivo, 336 h, time 14 day; procedure, shortened: as §5
[25] = biological target: T1, Poly [ADP-ribose] polymerase 1; experiment: Inhibition of PARP-1 in human SKOV3 cells assessed as intracellular poly-ADP ribose level at 2.5 to 10 uM incubated for 48 hrs by Western blot analysis; assay type: cell-based; conditions: SK-OV-3, dose 2.5-10 µM; procedure, shortened: as §1

T1 sequence (P09874 whole entry): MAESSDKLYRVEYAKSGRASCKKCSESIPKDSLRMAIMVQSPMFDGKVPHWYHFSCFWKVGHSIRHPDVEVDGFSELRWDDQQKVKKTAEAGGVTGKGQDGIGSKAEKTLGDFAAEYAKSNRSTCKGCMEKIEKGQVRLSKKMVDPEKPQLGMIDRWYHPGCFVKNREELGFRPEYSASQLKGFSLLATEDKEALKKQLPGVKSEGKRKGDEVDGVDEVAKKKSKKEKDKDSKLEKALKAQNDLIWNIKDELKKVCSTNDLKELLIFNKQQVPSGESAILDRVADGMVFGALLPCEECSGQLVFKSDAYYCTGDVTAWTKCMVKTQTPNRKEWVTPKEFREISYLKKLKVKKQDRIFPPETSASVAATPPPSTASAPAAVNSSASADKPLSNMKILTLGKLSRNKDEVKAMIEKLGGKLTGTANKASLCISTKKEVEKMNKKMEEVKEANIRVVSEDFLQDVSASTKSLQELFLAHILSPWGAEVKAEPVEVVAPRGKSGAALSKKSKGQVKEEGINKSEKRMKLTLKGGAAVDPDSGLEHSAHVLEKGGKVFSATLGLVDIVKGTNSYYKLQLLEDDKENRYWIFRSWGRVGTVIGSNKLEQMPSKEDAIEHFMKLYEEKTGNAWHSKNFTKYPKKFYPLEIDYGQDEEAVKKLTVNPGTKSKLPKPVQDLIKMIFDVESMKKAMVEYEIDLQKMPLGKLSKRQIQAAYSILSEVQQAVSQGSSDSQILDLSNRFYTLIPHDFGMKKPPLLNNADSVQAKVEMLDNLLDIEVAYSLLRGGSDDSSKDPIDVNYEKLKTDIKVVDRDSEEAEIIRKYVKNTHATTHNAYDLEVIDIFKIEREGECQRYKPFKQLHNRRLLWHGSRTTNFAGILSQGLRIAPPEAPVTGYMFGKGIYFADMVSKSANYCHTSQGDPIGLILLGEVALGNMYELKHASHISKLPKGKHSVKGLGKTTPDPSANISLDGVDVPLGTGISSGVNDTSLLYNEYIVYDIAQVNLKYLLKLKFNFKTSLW
Poly [ADP-ribose] polymerase 2, sequence (Q9UGN5 whole entry): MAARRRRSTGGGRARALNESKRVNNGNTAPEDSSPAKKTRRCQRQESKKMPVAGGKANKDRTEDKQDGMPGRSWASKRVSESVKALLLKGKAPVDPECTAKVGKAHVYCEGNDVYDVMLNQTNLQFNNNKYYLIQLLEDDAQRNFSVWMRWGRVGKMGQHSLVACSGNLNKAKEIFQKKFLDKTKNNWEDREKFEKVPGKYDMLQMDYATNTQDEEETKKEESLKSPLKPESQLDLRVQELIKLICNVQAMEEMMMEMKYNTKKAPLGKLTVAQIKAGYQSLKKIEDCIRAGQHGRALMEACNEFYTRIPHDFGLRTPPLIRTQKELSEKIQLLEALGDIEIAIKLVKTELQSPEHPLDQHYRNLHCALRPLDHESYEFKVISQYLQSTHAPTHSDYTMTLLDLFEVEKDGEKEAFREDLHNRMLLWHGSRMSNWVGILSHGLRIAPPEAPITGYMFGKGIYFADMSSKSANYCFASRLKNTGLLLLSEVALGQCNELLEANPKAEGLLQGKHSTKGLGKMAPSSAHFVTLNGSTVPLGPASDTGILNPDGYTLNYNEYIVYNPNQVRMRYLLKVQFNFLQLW

With COc1cc(/C=N/NC(N)=S)c(Br)c(Br)c1OC as the compound, how does the inhibition at 20 µM [1] read?
Its inhibition at 20 µM is 63.5%.

And the inhibition at 20 µM [2]?
The inhibition at 20 µM was 59.6%.

And the IC50 [3]?
The IC50 was 2390 nM.

What about the IC50 [4] of the same compound?
The IC50 was over 1000 nM.

What about the inhibition [5] of the same compound?
The inhibition was “Active”.

And the Activity [6]?
Its Activity is “Active”.

What about the Activity [7] of the same compound?
Its Activity is “Active”.

What about the “fold change (FC)” value [8] of the same compound?
Its value is 1.76.

What about the Activity [9] of the same compound?
The Activity was “Active”.

And the Activity [10]?
The Activity was “Active”.

What about the Activity [11] of the same compound?
The Activity was “Non-Toxic”.

What about the Activity [12] of the same compound?
Its Activity is “Active”.

What about the Activity [13] of the same compound?
Its Activity is “Active”.

What about the Activity [14] of the same compound?
Its Activity is “Non-Toxic”.

What about the Tmax [15] of the same compound?
Its Tmax is 4.8 min.

And the half-life [16]?
The half-life was 0.79 h.

What about the AUC [17] of the same compound?
Its AUC is 0.0839 µM·h.

What about the half-life [18] of the same compound?
Its half-life is 2.6 h.

What about the MRT [19] of the same compound?
The MRT was 3.76 h.

What about the F [20] of the same compound?
The F was 47.3%.

What about the Activity [21] of the same compound?
Its Activity is “Non-Toxic”.

And the Activity [22]?
Its Activity is “Non-Toxic”.

And the Activity [23]?
Its Activity is “Non-Toxic”.

And the Activity [24]?
Its Activity is “Non-Toxic”.

And the inhibition [25]?
The inhibition was “Active”.
